Only some compounds are listed: those with a hit (about 2.5% of all), similar ones and a draw of the others.
PMI act – phosphomannose isomerase (human) activation | purified human PMI, coupled resazurin fluorescence, 20 min; active compounds read high; 1 = vehicle control, 0 substrate-free wells | activation factor at 20 µM | AID 1214 | actives 0.005% (n = 190,000) | P34949;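 active = activation factor of 2 or more at 20 µM, relative to plate controls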
Diaph act CS – activates diaphorase or chemically reduces, flagging diaphorase assay artifacts; actives 0.005% (n = 190,000); Diaphorase/resazurin coupled assay, resorufin fluorescence, 16 min; active compounds read high; 1 = vehicle wells, 0 = NADH-free wells; AID 1229; activation factor at 20 µM;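 active = diaphorase activity raised at least twofold by the compound at 20 µM; inactive = activation factor below 2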
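Material: purified diaphorase enzyme from Clostridium kluyveri; Also added: 0.114 mM NADH and 0.1 mM resazurin, final amounts; Doses: single compound dose of 20 µM, 1% DMSO final; Times: 16 min enzyme reaction, ambient temperature; Detection: resorufin fluorescence, excitation 544 nm, emission 590 nm; Measure: increased resorufin signal from activators or reducing compounds.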
FLuc act counter – affects firefly luciferase, flagging false hits in luciferase stimulation screens | P08659 | ATPlite luciferase biochemical, luminescence, 10 min; 0 = ATP-free wells, 1 = DMSO control | activation factor at 10 µM | 200,000 tested, under 10 active | AID 1027;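 active = luciferase activation factor, scaled between plate controls, of at least 2 with compound at 10 µM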
Target sequence (P08659 whole entry, looked up): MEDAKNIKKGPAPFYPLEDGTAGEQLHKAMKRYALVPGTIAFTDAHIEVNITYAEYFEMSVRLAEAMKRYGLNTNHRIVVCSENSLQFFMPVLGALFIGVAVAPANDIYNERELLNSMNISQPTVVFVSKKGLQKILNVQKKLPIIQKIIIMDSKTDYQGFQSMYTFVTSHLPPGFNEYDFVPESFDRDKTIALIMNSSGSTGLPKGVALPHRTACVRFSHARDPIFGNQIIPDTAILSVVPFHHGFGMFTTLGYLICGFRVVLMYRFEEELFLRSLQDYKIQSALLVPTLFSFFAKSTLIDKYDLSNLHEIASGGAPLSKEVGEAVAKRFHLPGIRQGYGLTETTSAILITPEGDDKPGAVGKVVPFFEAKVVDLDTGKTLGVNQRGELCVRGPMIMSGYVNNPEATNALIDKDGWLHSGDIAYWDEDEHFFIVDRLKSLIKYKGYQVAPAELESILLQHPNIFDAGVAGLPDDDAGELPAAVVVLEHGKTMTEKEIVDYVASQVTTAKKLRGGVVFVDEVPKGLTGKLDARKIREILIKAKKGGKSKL
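System: cell-free luciferase reagent; medium: PBS as buffer for the ATP substrate; doses: test compounds dosed from 2 mM stocks in 100% DMSO; incubation: 10 min, room temperature; measured by: luminescence from luciferase reaction; read-out: luciferase activation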
PMI act satM6P – activators of human phosphomannose isomerase at near-saturating mannose 6-phosphate; P34949; coupled PMI enzyme assay, resazurin fluorescence, 20 min; active compounds read high; 1 = untreated enzyme, 0 = substrate-free blank; activation factor at 20 µM; actives 0.34% (n = 190,000); AID 1216;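 active = activation factor of 2 or more at 20 µM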
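test system = human PMI in coupled enzyme assay | medium = HEPES-buffered pH 7.4 with magnesium and detergent | also added = 1.0 mM mannose-6-phosphate substrate with 0.22 mM NADP+ | compound = 20 µM single dose | times = 20 min incubation at room temperature | measured by = resorufin fluorescence (Ex 544/Em 590 nm) from resazurin via diaphorase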
FLuc inh counter – inhibits firefly luciferase, flagging false hits in luciferase inhibition screens; P08659; ATPLite firefly luciferase biochemical luminescence, 10 min; inhibition, % at 10 µM; actives 1.5% (n = 200,000); AID 1006;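 active = inhibition above about 50% when tested at 10 µM, limit read from the data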
Diaph inh CS – diaphorase inhibition or chemical oxidation counter-screen; diaphorase resazurin-to-resorufin fluorescence, NADH, 16 min; bacterial (C. kluyveri) enzyme, not human; actives 0.69% (n = 190,000); inhibition, % at 20 µM; AID 1217;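 active = primary screen inhibition at 20 µM above a set limit, cut at about 50% in these data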;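 note: plate controls were DMSO with full reaction for no effect and wells lacking NADH for full effect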
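controls = No-NADH positive control and DMSO neutral control | system = Clostridium kluyveri diaphorase enzyme | timing = reaction incubation of 16 min at room temperature | signal = resorufin fluorescence 544/590 nm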
* = called active by the depositor.

SMILES	PMI act	Diaph act CS	FLuc act counter	PMI act satM6P	FLuc inh counter	Diaph inh CS
CC(C)(C)c1nc(S(=O)(=O)c2ccc(Cl)cc2)c(N2CCOCC2)o1	1.6	1	1	2.1*	2	2
CCOC(=O)c1c(C)oc2c1cc(O)c1ccccc12	0.9	0.9	1	0.5	4	15
Cc1nc(C(Cl)(Cl)Cl)nc2[nH]ccc(=O)c12	1	0.8	1	0.9	-4	16
Cc1nc2ccccc2c(=O)n1NC(=O)C1CC1	1	1.1	1	1.1	-3	-13
CC(C)C(=O)n1nc(-c2cccnc2)nc1NCc1cccs1	1	1	1	1	-1	1
CC1CCc2nc(NC(=O)c3ccco3)sc2C1 (configuration not stated)	0.9	1	0.1	1	93*	3
Cc1cc(C(=O)CSc2ncccn2)c(C)n1Cc1ccco1	1.1	1	0.4	1.1	64*	-4
CSc1ccccc1NC(=O)Nc1ccccc1	1	0.9	0.9	1	7	7
CN(C)c1ccc(N=Nc2ccccc2C(=O)OCC(=O)NC2CCCC2)cc1	0.9	0.9	0.4	1	59*	13
Cc1nc2ccc(-c3nc4ccc(N)cc4[nH]3)cc2[nH]1	0.9	1.1	0.2	0.8	78*	-9
Cc1ccc(-c2cc(=O)c3cc(Cl)ccc3[nH]2)cc1	1	1	0.4	1.1	57*	-5
CCOc1ccc(-c2nnc(-c3ccccc3)o2)cc1	1	1	0.3	1	75*	2
Cc1cc(C)c(Nc2cc(S(=O)(=O)O)c(N)c3c2C(=O)c2ccccc2C3=O)c(C)c1	0.1	0.2	0.8	0.6	24	80*
CCC(C)C(NC(N)=O)C(=O)Nc1ccc(C(=O)OC)cc1 (configuration not stated)	1	1.1	1.1	1.1	-6	-10
Cc1ccc(/C=C/C(=O)c2ccc(C)cc2)cc1	0.9	0.9	0.5	0.9	54*	14
Cc1ccc(C(=O)NC(=S)Nc2c(C)ccc3nsnc23)cc1	0.7	0.8	1	0.7	0	17
CCc1nc(SCC(=O)Nc2sc(C)c(C)c2C(=O)OC)c2ccccc2n1	1	0.8	1.1	1	-10	16
CC(NC(=O)c1csc2ccccc12)C1CCCO1 (configuration not stated)	1	1	1	1	-4	-4
Cc1cc(=O)[nH]c(N/N=C/c2sccc2C)n1	0.7	0.8	0.9	0.8	10	21
Cc1cc(/C=C2/NC(=S)NC2=O)c(C)n1-c1cccnc1	1	1	0.3	0.7	71*	0
Oc1c(Cl)cc(Cl)c2c1NCCC2	0.4	0.4	1	0.5	-3	64*
C=CCn1c(C)cc(C(=O)COc2ncnc3sccc23)c1C	0.9	0.8	0.4	0.9	58*	20
Cc1cc(C=C2C(=O)c3ccccc3C2=O)c(C)n1-c1ccc(C(=O)O)cc1	1.3	0.9	1.1	1.3	-7	7
O=c1ccnc(S/C=C/c2ccccc2)[nH]1	1.1	1	0.4	1	63*	-5
O=C(/C=C/Nc1ccc(F)cc1Br)c1ccccc1	1.1	0.9	0	1.1	96*	6
SMILES	PMI act	Diaph act CS	FLuc act counter	PMI act satM6P	FLuc inh counter	Diaph inh CS
Brc1ccc(-c2nc(-c3ccccn3)no2)o1	1	0.9	0.3	1	74*	10
O=C(O)C1=C[C@@H](c2csc3ccccc23)C[C@@H](OCCCCO)O1	1	0.9	1.1	1	-10	15
Cc1csc(NC(=O)/C=C/c2ccc3c(c2)OCO3)n1	1	0.9	0.2	0.9	77*	7
CCOc1cc(C2C3=C(CC(C)(C)CC3=O)Nc3n[nH]c(C)c32)ccc1O (configuration not stated)	1.1	1	1.1	0.7	-6	3
CCCn1c(/C=N/Nc2nc3ccccc3[nH]2)nc2ccccc21	0.9	0.8	0.9	1	10	16
O=C(O)c1cccc(N/N=C/c2cn(-c3ccccc3)nc2-c2cccs2)c1	1.4	0.9	0.5	1.3	54*	15
O=C(N/N=C/c1cccs1)c1n[nH]c2c1CCC2	0.9	0.8	0.3	1	70*	16
COc1cc(CNc2ccc3[nH]c(=O)[nH]c3c2)cc(Cl)c1OCC(=O)NC(C)(C)C	0.2	0.3	1	0.2	-3	73*
CCN(CC)c1ccc(/C=N/NC(=O)CCC(=O)NCc2ccccc2)c(O)c1	1	0.8	1	1	0	21
Cc1cc(C(=O)N/N=C2\CC(=O)CC(C)(C)C2)c(C)n1-c1ccccc1	0.9	1	1	0.6	-1	-3
COc1ccc(C(=O)Nc2nc3nccc(-c4ccccc4)n3n2)cc1	1	0.9	0.9	1	14	12
C1CSC2(N1)C1CC3CC2CC(C1)C31NCCS1 (configuration not stated)	1	0.9	1.1	1	-10	11
Cn1c(/C=N/Nc2nc3ccccc3[nH]2)nc2ccccc21	1.1	1.2	0.2	1	83*	-18
N#C/C(=C\c1ccc(N2CCOCC2)o1)c1nc2ccccc2[nH]1	0.8	0.8	0.2	0.5	85*	24
Cc1cccc(CC(=O)N2CCC(N3CCC(C(=O)N4CCOCC4)CC3)CC2)c1	1	0.4	1.1	1	-11	55*
CC(C)C(=O)Nc1ccc(-c2nc3ccccc3c(=O)o2)cc1	1.1	0.9	0.1	1.1	90*	14
CSc1cccc(NC(=O)c2ccccn2)c1	1	1	0.5	1	51*	2
Nc1c([N+](=O)[O-])cnnc1-c1ccccc1	1	0.9	1	1	-5	5
Cc1cc(/C=N/NC(=O)c2ccncc2)c(C)n1-c1ccccc1	0.9	0.9	0.3	0.9	70*	13
COc1ccc(CC(=O)NNC(=O)c2cnccn2)cc1	0.8	0.7	1	0.8	0	26
CCCCN1C(=O)Nc2ccccc2S1=O (configuration not stated)	1	0.9	1	1	-5	6
CCNC(=S)NNC(=O)c1cc(-c2ccccc2C)nc2ccccc12	1.2	1	1	1.5	2	3

Compound activity from PubChem.
